Data: ChEMBL document CHEMBL1127430, “Novel zinc chelators which inhibit the binding of HIV-EP1 (HIV enhancer binding protein) to NF-kappa B recognition sequence” (J Med Chem, 1994)

Key:
[1] = target: Zinc finger protein 40 (Homo sapiens) (UniProt P15822); experiment: Inhibition of human DNA binding to HIV-EP1 (enhancer binding protein) at 0.4 mM concentration
[2] = target: Zinc finger protein 40 (Homo sapiens) (UniProt P15822); experiment: Inhibition of human DNA binding to HIV-EP1 (enhancer binding protein) at 0.1 mM concentration
[3] = target: Zinc finger protein 40 (Homo sapiens) (UniProt P15822); experiment: Inhibition of human DNA binding to HIV-EP1 (enhancer binding protein) at 0.01 mM concentration
[4] = target: Zinc finger protein 40 (Homo sapiens) (UniProt P15822); experiment: Inhibition of human DNA binding to HIV-EP1 (enhancer binding protein) at 1.0 mM concentration
[5] = target: Zinc finger protein 40 (Homo sapiens) (UniProt P15822); experiment: Inhibition of human DNA binding to HIV-EP1 (enhancer binding protein) at 0.7 mM concentration and 2.1 mM of ZnSO4
Summary of the method: (§1)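 Same HIV-EP1 κB-site binding assay: protein with ligand and poly(dI-dC), 30 min at room temperature, in H2O-CH3OH (96:4), then labelled κB oligonucleotide. ZnSO4 at the stated level was introduced either during or after the ligand inhibition reaction. Read-out is percentage of HIV-EP1 bound to DNA.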

[6] = target: Zinc finger protein 40 (Homo sapiens) (UniProt P15822); experiment: Inhibition of human DNA binding to HIV-EP1 (enhancer binding protein) at 0.05 mM concentration
[7] = target: Zinc finger protein 40 (Homo sapiens) (UniProt P15822); experiment: Inhibition of human DNA binding to HIV-EP1 (enhancer binding protein) at 0.7 mM concentration
[8] = target: Zinc finger protein 40 (Homo sapiens) (UniProt P15822); experiment: Inhibition of human DNA binding to HIV-EP1 (enhancer binding protein) at 0.7 mM concentration and 0.7 mM of ZnSO4; summary of the method: as §1
[9] = target: Zinc finger protein 40 (Homo sapiens) (UniProt P15822); settings: 4.0 mM

Zinc finger protein 40 (Homo sapiens), sequence (P15822 whole entry, looked up): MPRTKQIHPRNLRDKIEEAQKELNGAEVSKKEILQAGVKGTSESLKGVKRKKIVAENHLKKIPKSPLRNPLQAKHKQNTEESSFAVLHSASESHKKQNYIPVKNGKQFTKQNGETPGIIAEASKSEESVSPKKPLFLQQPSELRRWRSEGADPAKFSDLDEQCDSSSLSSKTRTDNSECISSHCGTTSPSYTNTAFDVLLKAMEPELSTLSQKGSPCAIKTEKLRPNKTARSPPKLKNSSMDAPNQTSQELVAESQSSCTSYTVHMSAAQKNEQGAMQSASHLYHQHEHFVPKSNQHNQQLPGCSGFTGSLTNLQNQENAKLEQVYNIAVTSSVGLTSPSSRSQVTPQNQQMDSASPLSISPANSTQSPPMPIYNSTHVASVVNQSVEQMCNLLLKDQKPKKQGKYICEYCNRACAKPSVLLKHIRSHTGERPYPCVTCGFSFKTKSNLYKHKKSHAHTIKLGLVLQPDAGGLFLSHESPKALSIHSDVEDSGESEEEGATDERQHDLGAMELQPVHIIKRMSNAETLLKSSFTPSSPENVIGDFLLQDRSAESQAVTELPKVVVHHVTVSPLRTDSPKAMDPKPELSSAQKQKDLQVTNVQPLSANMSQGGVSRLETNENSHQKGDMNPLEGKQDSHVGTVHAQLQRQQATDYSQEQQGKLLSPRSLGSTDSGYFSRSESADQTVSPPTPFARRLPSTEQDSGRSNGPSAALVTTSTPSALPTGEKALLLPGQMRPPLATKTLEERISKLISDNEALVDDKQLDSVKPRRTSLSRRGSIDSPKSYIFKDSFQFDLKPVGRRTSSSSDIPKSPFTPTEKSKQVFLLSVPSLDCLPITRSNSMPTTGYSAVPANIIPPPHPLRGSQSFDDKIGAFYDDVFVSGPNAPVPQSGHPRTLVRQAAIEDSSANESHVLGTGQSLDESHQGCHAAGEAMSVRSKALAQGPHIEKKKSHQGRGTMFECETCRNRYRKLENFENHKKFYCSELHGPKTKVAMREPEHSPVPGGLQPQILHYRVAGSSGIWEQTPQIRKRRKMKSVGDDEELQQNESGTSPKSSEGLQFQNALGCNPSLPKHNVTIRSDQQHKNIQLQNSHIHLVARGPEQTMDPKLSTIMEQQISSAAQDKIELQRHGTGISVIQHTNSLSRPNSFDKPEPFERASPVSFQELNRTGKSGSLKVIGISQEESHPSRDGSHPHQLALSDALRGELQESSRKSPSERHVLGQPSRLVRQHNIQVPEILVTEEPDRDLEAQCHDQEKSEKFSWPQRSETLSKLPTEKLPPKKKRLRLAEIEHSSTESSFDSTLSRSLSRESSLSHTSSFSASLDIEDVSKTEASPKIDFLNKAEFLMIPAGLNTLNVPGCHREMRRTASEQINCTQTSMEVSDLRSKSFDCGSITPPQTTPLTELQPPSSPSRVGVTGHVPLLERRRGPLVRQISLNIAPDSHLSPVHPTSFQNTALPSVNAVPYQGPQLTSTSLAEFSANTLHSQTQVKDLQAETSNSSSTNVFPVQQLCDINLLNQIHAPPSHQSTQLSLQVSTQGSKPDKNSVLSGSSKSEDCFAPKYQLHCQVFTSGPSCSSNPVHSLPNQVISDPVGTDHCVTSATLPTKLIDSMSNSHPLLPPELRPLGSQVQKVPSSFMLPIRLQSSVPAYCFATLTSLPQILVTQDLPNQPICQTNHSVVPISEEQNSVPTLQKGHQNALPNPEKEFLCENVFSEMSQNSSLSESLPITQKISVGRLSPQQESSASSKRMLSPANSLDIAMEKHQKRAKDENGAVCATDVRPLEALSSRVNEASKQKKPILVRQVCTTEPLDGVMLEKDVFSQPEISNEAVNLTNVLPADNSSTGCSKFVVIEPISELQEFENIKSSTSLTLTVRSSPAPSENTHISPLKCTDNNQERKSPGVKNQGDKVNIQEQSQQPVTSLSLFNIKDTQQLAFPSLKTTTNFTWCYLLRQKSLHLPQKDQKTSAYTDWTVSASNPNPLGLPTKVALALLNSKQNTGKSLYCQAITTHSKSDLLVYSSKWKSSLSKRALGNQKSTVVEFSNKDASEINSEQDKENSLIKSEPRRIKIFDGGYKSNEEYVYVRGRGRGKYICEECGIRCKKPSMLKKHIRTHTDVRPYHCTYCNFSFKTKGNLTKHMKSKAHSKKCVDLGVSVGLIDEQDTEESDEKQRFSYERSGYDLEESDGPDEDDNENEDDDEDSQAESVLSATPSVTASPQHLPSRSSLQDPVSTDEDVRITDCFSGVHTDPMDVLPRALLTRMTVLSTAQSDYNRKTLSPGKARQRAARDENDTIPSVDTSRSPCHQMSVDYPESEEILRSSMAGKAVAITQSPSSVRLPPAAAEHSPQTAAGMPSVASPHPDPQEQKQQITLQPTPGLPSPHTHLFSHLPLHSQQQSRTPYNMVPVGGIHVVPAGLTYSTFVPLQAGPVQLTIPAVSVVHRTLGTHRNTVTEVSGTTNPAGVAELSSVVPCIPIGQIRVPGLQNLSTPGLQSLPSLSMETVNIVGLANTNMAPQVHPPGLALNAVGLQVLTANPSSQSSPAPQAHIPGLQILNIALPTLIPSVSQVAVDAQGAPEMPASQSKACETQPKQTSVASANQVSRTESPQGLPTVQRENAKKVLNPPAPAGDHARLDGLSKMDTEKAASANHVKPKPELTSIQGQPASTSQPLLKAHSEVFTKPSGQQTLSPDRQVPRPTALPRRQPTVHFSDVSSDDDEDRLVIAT

Row | Binding [1] [%] | Binding [2] [%] | Binding [3] [%] | Binding [4] [%] | Binding [5] [%] | Binding [6] [%] | Binding [7] [%] | Binding [8] [%] | Binding [9] [%] | SMILES
1 | 4 | 68 | 100 | 0 | 100 | 81 | 0 | 100 | – | COC(=O)[C@H](Cc1c[nH]cn1)NCc1cc(N(C)C)cc(CN[C@@H](Cc2c[nH]cn2)C(=O)OC)n1
2 | – | – | – | 33 | – | – | – | – | 16 | O=C(O)CN(CCN(CC(=O)O)CC(=O)O)CC(=O)O
